# The source made the active and inactive calls. The rule behind the calls is not given here.
# Legend:
# [1] = Relative resistance, ratio of IC50 for beta3 tubulin overexpressed in human HeLa cells to IC50 for human HeLa cells
# Method in brief: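 SRB antiproliferative assay on isogenic pairs: parental SK-OV-3 vs Pgp-overexpressing SK-OV-3 MDR-M6-6, and parental HeLa vs βIII-tubulin-transfected HeLa. IC50 is the mean ± SD of at least three independent experiments. Relative resistance (Rr) is the IC50 of the transduced line divided by the IC50 of the parental line.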
# [2] = test system: MDA-MB-231; test: Antitumor activity against human MDA-MB-231 cells xenografted in athymic nude mouse assessed as tumor growth inhibition at 50 mg/kg, ip bid administered every other day started on day 14 followed by compound readministration every other day started on day 27 measured on day 31 relative to control; assay type: functional; conditions: route intraperitoneal
# Method in brief: (§1)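 Female athymic nude mice were implanted sc with an MDA-MB-231T tumour fragment, and tumours were staged to about 125 mg. Drug was given ip in 10% DMSO in saline/Tween 80, with courses starting day 14 and repeated from day 27. There were 8 animals per treated group and 16 controls. Read-outs were body weight, deaths, median tumour mass as T/C, days to a predetermined size as T-C/C, and net log cell kill.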
# [3] = test system: MDA-MB-231; test: Antitumor activity against human MDA-MB-231 cells xenografted in athymic nude mouse assessed as tumor free state at 50 mg/kg, ip qd administered on day 14 for 5 days followed by compound readministration on day 27 measured on day 41; assay type: functional, organism-based; parameters: dose 50 mg/kg
# Method in brief: (§2)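 Female athymic nude mice carried sc MDA-MB-231T tumor fragments staged to about 125 mg. Compound was given ip as a solution in 10% DMSO in saline/Tween 80, with courses beginning day 14 and repeated from day 27. Groups had 8 animals, with 16 vehicle controls. Animals were scored as tumor-free on day 41.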
# [4] = test system: HeLa; test: Antiproliferative activity against human HeLa cells after 48 hrs by SRB assay; assay type: functional, cell-based
# Method in brief: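 Isogenic pairs: parental SK-OV-3 alongside its Pgp-overexpressing subline MDR-M6-6, and parental HeLa alongside βIII-tubulin-transfected HeLa. Antiproliferative IC50 measured by sulforhodamine B assay, averaged from at least three independent experiments ± SD. Relative resistance is the transduced-line IC50 divided by the parental-line IC50.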
# [5] = test system: MDA-MB-231; test: Antitumor activity against human MDA-MB-231 cells xenografted in athymic nude mouse assessed as tumor free state at 75 mg/kg, ip qd administered every other day started on day 14 for 5 days followed by compound readministration on day 27 measured on day 41; assay type: functional, organism-based; parameters: dose 75 mg/kg; method in brief: as §2
# [6] = test system: Mus musculus; test: Toxicity in athymic nude mouse xenografted in human MDA-MB-231 cells assessed as mortality at 75 mg/kg, ip qd administered every other day started on day 14 for 5 days followed by compound readministration on day 27; assay type: organism-based; parameters: dose 75 mg/kg, route intraperitoneal; conditions: in vivo, 120 h; method in brief: as §1
# [7] = test system: MDA-MB-231; test: Antitumor activity against human MDA-MB-231 cells xenografted in athymic nude mouse assessed as delay in tumor growth at 75 mg/kg, ip qd administered every other day started on day 14 for 5 days followed by compound readministration on day 27 measured on day 31 relative to control; assay type: functional; conditions: route intraperitoneal
# Method in brief: (§3)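 MDA-MB-231T tumor fragments implanted sc in female athymic nude mice and staged to about 125 mg. Dosing was ip in 10% DMSO in saline/Tween 80, with courses starting day 14 and again day 27. Groups had 8 treated animals and 16 controls. Growth delay (T-C/C) is the median days for treated vs control tumors to reach a predetermined size, normalized to control, as %.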
# [8] = test system: MDA-MB-231; test: Antitumor activity against human MDA-MB-231 cells xenografted in athymic nude mouse assessed as tumor log cell kill at 75 mg/kg, ip qd administered every other day started on day 14 for 5 days followed by compound readministration on day 27; assay type: functional; conditions: route intraperitoneal; method in brief: as §1
# [9] = test system: MDA-MB-231; test: Antitumor activity against human MDA-MB-231 cells xenografted in athymic nude mouse assessed as tumor free state at 75 mg/kg, ip qd administered on day 14 for 5 days followed by compound readministration on day 27 measured on day 41; assay type: functional, organism-based; parameters: dose 75 mg/kg; method in brief: as §2
# [10] = test system: Mus musculus; test: Toxicity in athymic nude mouse xenografted in human MDA-MB-231 cells assessed as mortality at 50 mg/kg, ip bid administered every other day started on day 14 followed by compound readministration every other day started on day 27; assay type: organism-based; parameters: dose 50 mg/kg, route intraperitoneal; conditions: in vivo; method in brief: as §1
# [11] = test system: MDA-MB-231; test: Antitumor activity against human MDA-MB-231 cells xenografted in athymic nude mouse assessed as tumor free state at 50 mg/kg, ip bid administered every other day started on day 14 followed by compound readministration every other day started on day 27 measured on day 41; assay type: functional, organism-based; parameters: dose 50 mg/kg; method in brief: as §2
# [12] = test system: Mus musculus; test: Toxicity in athymic nude mouse xenografted in human MDA-MB-231 cells assessed as body weight loss at 50 mg/kg, ip bid administered every other day started on day 14 followed by compound readministration every other day started on day 27 (reference value: 6.7%); assay type: organism-based; parameters: dose 50 mg/kg, route intraperitoneal; conditions: in vivo
# [13] = test system: MDA-MB-231; test: Antitumor activity against human MDA-MB-231 cells xenografted in athymic nude mouse assessed as net tumor log cell kill at 50 mg/kg, ip qd administered on day 14 for 5 days followed by compound readministration on day 27; assay type: functional; conditions: route intraperitoneal; method in brief: as §1
# [14] = test system: MDA-MB-231; test: Antitumor activity against human MDA-MB-231 cells xenografted in athymic nude mouse assessed as delay in tumor growth at 50 mg/kg, ip bid administered every other day started on day 14 followed by compound readministration every other day started on day 27 measured on day 31 relative to control; assay type: functional; conditions: route intraperitoneal; method in brief: as §3
# [15] = test system: MDA-MB-231; test: Antitumor activity against human MDA-MB-231 cells xenografted in athymic nude mouse assessed as net tumor log cell kill at 75 mg/kg, ip qd administered on day 14 for 5 days followed by compound readministration on day 27; assay type: functional; conditions: route intraperitoneal; method in brief: as §1
# [16] = test system: MDA-MB-435; test: Cytotoxicity against human MDA-MB-435 cells assessed as growth inhibition after 48 hrs by SRB assay; assay type: functional, cell-based; conditions: MDA-MB-435, 48 h
structure (smiles),measurement,setting,value
COc1ccc(N(C)c2nc(C)nc3c2CC(C)C3)cc1.Cl (racemic),Ratio IC50,[1],0.6
COc1ccc(N(C)c2nc(C)nc3c2CCC3)cc1.Cl,T/C,[2],25%
same,Activity,[3],Active
same,IC50,[4],9.3 nM
same,Activity,[5],Active
same,Activity,[6],Non-toxic
same,Activity,[7],44%
same,LCK,[8],-1.5
same,Activity,[9],Active
same,Activity,[10],Non-toxic
same,Activity,[11],Active
same,%max,[12],7.8%
same,LCK,[13],-1.4
same,Activity,[14],32%
same,LCK,[15],-1.1
same,IC50,[16],7 nM
